What all share (type): cell-based
For assay [1], the target named is T1, RNA polymerase II (Mus musculus) (UniProt P08775+Q8CFI7+P97760+A0A3Q4L2S8+Q80UW8+P61219+P62488+Q923G2+P60898+O08740+Q63871+P62876). The assay is described as follows: Inhibition of RNA polymerase II in mouse B16-F1 migrating cells assessed as fold change in Fosb-RNA stability at 0.1 mM measured by ChIP-seq analysis relative to control cells.
The target in assay [2] is T1, RNA polymerase II (Mus musculus). The assay is described as follows: Inhibition of RNA polymerase II in mouse B16-F1 migrating cells assessed as fold change in Vegfa-RNA stability at 0.1 mM measured by […] analysis relative to control cells.
For assay [3] the target is unchanged. Nature of the assay: Inhibition of RNA polymerase II in mouse B16-F1 migrating cells assessed as fold change in Rpl14-RNA stability at 0.1 mM measured by […] analysis relative to control cells.
The target is the same in assay [4]. The assay is described as follows: Inhibition of RNA polymerase II in mouse B16-F1 migrating cells assessed as fold change in Samd14-RNA stability at 0.1 mM measured by […] analysis relative to control cells.
Assay [5] has the same target. The assay is described as follows: Inhibition of RNA polymerase II in mouse B16-F1 migrating cells assessed as fold change in Eri3-RNA stability at 0.1 mM measured by ChIP-seq analysis relative to control cells.
The target is the same in assay [6]. The assay is described as follows: Inhibition of RNA polymerase II in mouse B16-F1 migrating cells assessed as fold change in Crbn-RNA stability at 0.1 mM measured by ChIP-seq analysis relative to control cells.
Assay [7] has the same target. Nature of the assay: Inhibition of RNA polymerase II in mouse B16-F1 migrating cells assessed as fold change in Socs5-RNA stability at 0.1 mM measured by […] analysis relative to control cells.
For assay [8] the target is unchanged. The assay is described as follows: Inhibition of RNA polymerase II in mouse B16-F1 migrating cells assessed as fold change in Adam17-RNA stability at 0.1 mM measured by […] analysis relative to control cells.
For assay [9] the target is unchanged. The assay is described as follows: Inhibition of RNA polymerase II in mouse B16-F1 migrating cells assessed as fold change in Dock10-RNA stability at 0.1 mM measured by ChIP-seq analysis relative to control cells.
For assay [10] the target is unchanged. Nature of the assay: Inhibition of RNA polymerase II in mouse B16-F1 migrating cells assessed as fold change in Repin1-RNA stability at 0.1 mM measured by […] analysis relative to control cells.
Assay [11] shares this target. Nature of the assay: Inhibition of RNA polymerase II in mouse B16-F1 migrating cells assessed as fold change in Efcab7-RNA stability at 0.1 mM measured by ChIP-seq analysis relative to control cells.
Assay [12] shares this target. The assay is described as follows: Inhibition of RNA polymerase II in mouse B16-F1 migrating cells assessed as fold change in Dnttip2-RNA stability at 0.1 mM measured by ChIP-seq analysis relative to control cells. The method, boiled down:
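Mouse B16-F1 melanoma cells grown to confluence on fibronectin in DMEM/10% FCS at 37 °C, 7% CO2. Migration induced by multiple scratches and 3 h incubation; unscratched controls. DRB 0.1 mM added 3 h before lysis. RNA from poly A-selected mRNA was sequenced (RNA-seq, three replicates per DRB group). Fold change computed for DRB-treated migrating vs DRB-treated control cells; cutoffs fold change >1.3, FDR <0.05.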

Assay [13] addresses Histone-lysine N-methyltransferase EZH2 (Mus musculus) (UniProt Q61188). The assay is described as follows: Inhibition of EZH2 in mouse B16-F1 migrating cells assessed as fold change in H3K27me3-dependent regulated Cxxc5-mRNA expression at 3 uM measured by […] analysis relative to control cells. An outline of the steps: (§1)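 Confluent B16-F1 cells on fibronectin-coated plates were scratched at multiple sites, washed once with DMEM and left to migrate 3 h in growth medium (37 °C, 7% CO2); unscratched cells served as control. GSK343 (3 µM) was added 3 h before lysis. Poly A mRNA was sequenced (RNA-seq), with 5 replicates for untreated and 3 for treated cells. Differential expression was called by linear model with batch correction, at FDR <0.05 and fold change ≥1.3.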

The target is the same in assay [14]. The assay is described as follows: Inhibition of EZH2 in mouse B16-F1 migrating cells assessed as fold change in H3K27me3-independent regulated Serpinb8-mRNA expression at 3 uM measured by […] analysis relative to control cells. An outline of the steps:
as §1

Assay [15] shares this target. Nature of the assay: Inhibition of EZH2 in mouse B16-F1 migrating cells assessed as fold change in H3K27me3-independent regulated Hells-mRNA expression at 3 uM measured by […] analysis relative to control cells. An outline of the steps: as §1
The target is the same in assay [16]. Nature of the assay: Inhibition of EZH2 in mouse B16-F1 migrating cells assessed as fold change in H3K27me3-buffered regulated Gm28989-mRNA expression at 3 uM measured by […] analysis relative to control cells. An outline of the steps: (§2)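 Confluent B16-F1 cells on fibronectin-coated plates, cultured at 37 °C and 7% CO2, were scratched at multiple sites to induce migration. They were then held 3 h in growth medium containing 3 µM GSK343, with the inhibitor added 3 h before lysis. Unscratched cells served as controls. Poly A mRNA was analysed by RNA-seq (n=3 GSK343, n=5 controls). Linear models removed batch effects, and buffered genes were those altered only under GSK343 (FDR <0.05, fold change >1.3).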

Assay [17] shares this target. The assay is described as follows: Inhibition of EZH2 in mouse B16-F1 migrating cells assessed as fold change in H3K27me3-buffered regulated Kcnj14-mRNA expression at 3 uM measured by ChIP-seq analysis relative to control cells. An outline of the steps:
as §2

The target is the same in assay [18]. The assay is described as follows: Inhibition of EZH2 in mouse B16-F1 migrating cells assessed as fold change in H3K27me3-buffered regulated Pygm-mRNA expression at 3 uM measured by […] analysis relative to control cells. The method, boiled down: as §2
Assay [19] has the same target. Nature of the assay: Inhibition of EZH2 in mouse B16-F1 migrating cells assessed as fold change in H3K27me3-buffered regulated 5031439G07Rik-mRNA expression at 3 uM measured by […] analysis relative to control cells. The method, boiled down: as §2
Assay [20] shares this target. The assay is described as follows: Inhibition of EZH2 in mouse B16-F1 migrating cells assessed as fold change in H3K27me3-buffered regulated Ctxn1-mRNA expression at 3 uM measured by ChIP-seq analysis relative to control cells. An outline of the steps: as §2
For assay [21] the target is unchanged. The assay is described as follows: Inhibition of EZH2 in mouse B16-F1 migrating cells assessed as fold change in H3K27me3-buffered regulated Dlg4-mRNA expression at 3 uM measured by ChIP-seq analysis relative to control cells. An outline of the steps:
as §2

Assay [22] shares this target. The assay is described as follows: Inhibition of EZH2 in mouse B16-F1 migrating cells assessed as fold change in H3K27me3-buffered regulated Zc3h7a-mRNA expression at 3 uM measured by […] analysis relative to control cells. An outline of the steps: as §1
The target is the same in assay [23]. The assay is described as follows: Inhibition of EZH2 in mouse B16-F1 migrating cells assessed as fold change in H3K27me3-buffered regulated Cntrob-mRNA expression at 3 uM measured by […] analysis relative to control cells. The method, boiled down: as §2
The target is the same in assay [24]. The assay is described as follows: Inhibition of EZH2 in mouse B16-F1 migrating cells assessed as fold change in H3K27me3-buffered regulated Tet2-mRNA expression at 3 uM measured by ChIP-seq analysis relative to control cells. An outline of the steps:
as §1

Sequence of Histone-lysine N-methyltransferase EZH2 (Mus musculus) (Q61188 whole entry): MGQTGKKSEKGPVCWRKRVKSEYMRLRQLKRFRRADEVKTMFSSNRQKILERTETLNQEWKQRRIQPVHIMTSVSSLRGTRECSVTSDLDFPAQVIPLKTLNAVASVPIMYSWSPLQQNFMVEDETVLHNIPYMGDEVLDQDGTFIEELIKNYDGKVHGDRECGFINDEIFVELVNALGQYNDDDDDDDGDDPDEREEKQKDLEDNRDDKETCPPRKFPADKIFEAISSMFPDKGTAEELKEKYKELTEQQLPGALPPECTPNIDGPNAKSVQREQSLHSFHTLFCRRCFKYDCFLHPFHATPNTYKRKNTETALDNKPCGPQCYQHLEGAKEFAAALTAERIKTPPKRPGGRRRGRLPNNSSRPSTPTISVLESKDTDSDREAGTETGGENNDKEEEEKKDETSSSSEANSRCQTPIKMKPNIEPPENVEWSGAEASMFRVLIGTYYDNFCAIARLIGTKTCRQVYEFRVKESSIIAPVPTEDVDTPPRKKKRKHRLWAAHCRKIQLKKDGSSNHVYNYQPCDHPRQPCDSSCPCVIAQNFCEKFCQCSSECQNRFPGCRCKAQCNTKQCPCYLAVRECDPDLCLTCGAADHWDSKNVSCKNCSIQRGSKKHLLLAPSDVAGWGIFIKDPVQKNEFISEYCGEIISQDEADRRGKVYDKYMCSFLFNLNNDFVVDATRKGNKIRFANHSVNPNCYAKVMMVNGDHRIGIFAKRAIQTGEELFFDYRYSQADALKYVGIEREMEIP

`OC[C@H]1O[C@@H](n2cnc3cc(Cl)c(Cl)cc32)[C@H](O)[C@@H]1O`: the log2FC in assay [1] was 2.03; in assay [2] it was 0.67; in [3], 0.49; in assay [4], 0.46; in [5], 0.38; in assay [6] it was -0.45. The log2FC was -0.48 in [7]; -0.56 in assay [8]; -0.68 in assay [9]; -0.71 in assay [10]; -0.79 in assay [11]; -0.87 in [12].
Take `CCCc1cc(C)[nH]c(=O)c1CNC(=O)c1cc(-c2ccnc(N3CCN(C)CC3)c2)cc2c1cnn2C(C)C`: the log2FC is 0.23 in assay [13]; 0.81 in [14]; -0.45 in [15]; 1.08 in assay [16]; 1.07 in assay [17]; 0.85 in assay [18]. Further, the log2FC in assay [19] was 0.45; in assay [20], 0.43; in assay [21], 0.39; in assay [22], -0.42; in [23] it was -0.42; in assay [24], -0.48.

Source of the values: ChEMBL document CHEMBL5674883, “The Heterochromatin Landscape in Migrating Cells and the Importance of H3K27me3 for Associated Transcriptome Alterations” (Cells, 2018).
